Data on 32 molecules can be found in ChEMBL document CHEMBL2010713, “Structure-activity relationship of a new series of reversible dual monoacylglycerol lipase/fatty acid amide hydrolase inhibitors” (J Med Chem, 2012).

For assay [1], the target named is T1, Monoglyceride lipase (Homo sapiens, UniProt Q99685).
T1 sequence (Q99685 whole entry): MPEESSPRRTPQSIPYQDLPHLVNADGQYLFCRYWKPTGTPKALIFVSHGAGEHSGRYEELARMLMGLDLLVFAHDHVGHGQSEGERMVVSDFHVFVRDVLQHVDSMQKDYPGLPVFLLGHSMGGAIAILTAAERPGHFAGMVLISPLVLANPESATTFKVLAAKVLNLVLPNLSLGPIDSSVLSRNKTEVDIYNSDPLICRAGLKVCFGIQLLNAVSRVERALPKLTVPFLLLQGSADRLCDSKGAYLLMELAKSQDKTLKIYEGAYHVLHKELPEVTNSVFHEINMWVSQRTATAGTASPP
The experiment in a line: Inhibition of human recombinant his-tagged MAGL expressed in Escherichia coli assessed as hydrolysis of 4-nitrophenyl acetate after 20 mins by microplate reader.

Assay [2] addresses T2, Monoglyceride lipase (Homo sapiens) (UniProt Q99685).
T2 sequence (whole entry): T1 sequence (Q99685 whole entry)
The experiment in a line: Inhibition of human recombinant his-tagged MAGL expressed in Escherichia coli assessed as hydrolysis of 4-nitrophenyl acetate at 10 uM after 20 mins by microplate reader.

For assay [3], the target named is Monoglyceride lipase (Rattus norvegicus) (UniProt Q8R431). The experiment in a line: Inhibition of rat brain cytosolic MAGL assessed as [3H]-2-oleoylglycerol hydrolysis after 10 mins by liquid scintillation spectroscopy.
In assay [4] the target is T3, Fatty-acid amide hydrolase 1 (Rattus norvegicus) (UniProt P97612).
T3 sequence (whole entry): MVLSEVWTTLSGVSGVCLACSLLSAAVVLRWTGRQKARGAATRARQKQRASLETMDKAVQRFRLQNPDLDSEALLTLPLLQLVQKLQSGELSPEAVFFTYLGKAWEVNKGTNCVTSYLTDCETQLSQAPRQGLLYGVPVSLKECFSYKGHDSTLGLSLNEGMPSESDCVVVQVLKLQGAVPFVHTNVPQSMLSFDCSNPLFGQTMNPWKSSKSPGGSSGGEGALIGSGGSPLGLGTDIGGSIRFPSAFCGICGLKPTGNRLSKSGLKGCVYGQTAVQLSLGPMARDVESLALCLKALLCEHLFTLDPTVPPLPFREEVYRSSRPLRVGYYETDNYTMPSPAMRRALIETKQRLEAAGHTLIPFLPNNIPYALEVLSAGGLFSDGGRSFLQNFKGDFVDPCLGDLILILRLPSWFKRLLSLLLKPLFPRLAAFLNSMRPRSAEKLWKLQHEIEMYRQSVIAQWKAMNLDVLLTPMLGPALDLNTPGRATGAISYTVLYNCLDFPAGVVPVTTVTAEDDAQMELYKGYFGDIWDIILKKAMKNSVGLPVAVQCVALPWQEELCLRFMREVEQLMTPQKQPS
The experiment in a line: Inhibition of rat brain membrane FAAH assessed as [3H]-anandamide hydrolysis at 100 uM after 10 mins by liquid scintillation spectroscopy. A digest of the protocol: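 Membrane fraction of rat cerebella (100000g pellet resuspended in 50 mM sodium phosphate pH 8.0), diluted in 10 mM Tris-HCl, 1 mM EDTA, pH 7.2, for initial-rate conditions. [3H]-anandamide, ethanolamine-labelled, final 0.5 μM, with fatty acid-free BSA. Aqueous-phase tritium measured by liquid scintillation; blanks lacked enzyme; activity as percent of solvent-carrier control. Highest concentration 100 μM; 3–10 independent experiments.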

Assay [5] concerns the target Fatty-acid amide hydrolase 1 (Rattus norvegicus) (UniProt P97612). The experiment in a line: Inhibition of rat brain membrane FAAH assessed as [3H]-anandamide hydrolysis after 10 mins by liquid scintillation spectroscopy.
The target in assay [6] is T4, Monoglyceride lipase (Rattus norvegicus) (UniProt Q8R431).
T4 sequence (whole entry): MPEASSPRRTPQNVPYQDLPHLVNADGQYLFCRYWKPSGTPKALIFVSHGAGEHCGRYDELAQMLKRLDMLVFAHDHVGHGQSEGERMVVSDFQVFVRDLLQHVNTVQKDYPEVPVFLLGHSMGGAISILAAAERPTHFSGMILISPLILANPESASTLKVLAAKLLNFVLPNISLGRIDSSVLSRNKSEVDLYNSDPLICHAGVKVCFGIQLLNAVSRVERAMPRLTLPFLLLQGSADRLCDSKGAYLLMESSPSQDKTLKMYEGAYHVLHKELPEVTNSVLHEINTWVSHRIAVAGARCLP
The experiment in a line: Inhibition of rat brain cytosolic MAGL assessed as [3H]-2-arachidonoyl glycerol hydrolysis at 100 uM after 10 mins by liquid scintillation spectroscopy.

In assay [7] the target is T4, Monoglyceride lipase (Rattus norvegicus). The experiment in a line: Irreversible inhibition of rat brain cytosolic MAGL assessed as […] at 0.1 to 1 uM preincubated for 60 mins by liquid scintillation.
Assay [8] concerns the target T2, Monoglyceride lipase (Homo sapiens).
The target in assay [9] is T4, Monoglyceride lipase (Rattus norvegicus). Particulars: 10 uM.
Assay [10] has the same target. Particulars: 10 uM. The source holds these as a separate data set.
Assay [11] has the same target. The experiment in a line: Irreversible inhibition of rat brain cytosolic MAGL assessed as […] at 3 to 10 uM preincubated for 60 mins by liquid scintillation.
Assay [12] has the same target. Particulars: 10 uM. This is another data set of the same source.
The target is the same in assay [13]. Particulars: 10 uM. The source holds these as a separate data set.
Assay [14] deals with Monoglyceride lipase (Rattus norvegicus) (UniProt Q8R431). Put plainly: Inhibition of rat brain cytosolic MAGL assessed as [3H]-2-oleoylglycerol hydrolysis at 100 uM after 10 mins by liquid scintillation spectroscopy. Particulars: Cytosol.
The target in assay [15] is T1, Monoglyceride lipase. The experiment in a line: Non-competitive inhibition of human recombinant MAGL assessed as 7-hydroxycoumarin level using umbelliferyl arachidonate as substrate by luminescence spectrophotometer.
The target of assay [16] is T4, Monoglyceride lipase (Rattus norvegicus). Put plainly: Irreversible inhibition of rat brain cytosolic MAGL assessed as [3H]-anandamide hydrolysis at 3 uM preincubated for 60 mins measured after dilution by liquid scintillation.
The target is the same in assay [17]. Put plainly: Irreversible inhibition of rat brain cytosolic MAGL assessed as [3H]-2-arachidonoyl glycerol hydrolysis at 3 uM preincubated for 60 mins followed by […] compound treated after dilution by liquid scintillation.
For assay [18] the target is unchanged. The experiment in a line: Irreversible inhibition of rat brain cytosolic MAGL assessed as [3H]-anandamide hydrolysis at 3 uM preincubated for 60 mins followed by […] compound treated after dilution by liquid scintillation.
Assay [19] shares this target. Put plainly: Irreversible inhibition of rat brain cytosolic MAGL assessed as [3H]-2-arachidonoyl glycerol hydrolysis at 3 uM preincubated for 60 mins measured after dilution by liquid scintillation.
Assay [20] shares this target. Put plainly: Irreversible inhibition of rat brain cytosolic MAGL assessed as [3H]-2-arachidonoyl glycerol hydrolysis at 0.1 uM preincubated for 60 mins by liquid scintillation.

Molecules are shown by their SMILES. Activity calls are given as the source filed them. No cut-off for these calls is given here.

As a reminder, the IC50 is the concentration needed to halve the response being measured. What is called inhibition is the drop in the measured response relative to a control, in per cent. Take `O=C(C/C=C/c1ccc(-c2ccccc2)cc1)OCC1CCCCO1` (racemic): the IC50 at Monoglyceride lipase [1] is more than 10 µM. Further, in assay [2], the inhibition was found to be 12%.

Consider `O=C(CCCCc1ccc(-c2ccccc2)cc1)OCC1CO1` (racemic), for which the IC50 at Monoglyceride lipase [1] stood at 6.6 µM; in assay [3] it was 2.6 µM; in assay [5], 4.6 µM. The Imax in [4] worked out at 87%.

On to `O=C(/C=C/c1ccc(-c2ccccc2)cc1)OCC1CO1` (racemic), for which the 50% inhibitory concentration (IC50) on Monoglyceride lipase [1] amounted to 5.1 µM. Moreover, the Imax in assay [6] was 73%.

Consider `O=C(CCc1ccc(Cc2ccccc2)cc1)OCC1CCCCO1` (racemic), for which, in assay [2], the inhibition is less than 10%.

`O=C(CCc1ccc(-c2ccccc2)cc1)OCC1CO1` (racemic): at Monoglyceride lipase [1], the 50% inhibitory concentration (IC50) was more than 10 µM. Further, the inhibition in assay [2] was found to be 22%.

On to `O=C(CCCCCc1ccc(-c2ccccc2)cc1)OCC1CO1` (racemic), for which the inhibition result in assay [7] and in assay [11] was “inactive” in each case. For the same molecule, the Kic in [8] worked out at 8 µM. For the same molecule, on Monoglyceride lipase [1], the 50% inhibitory concentration (IC50) stood at 4.1 µM. The inhibition result in assay [9], in [10], in assay [12] and in [13] was “Active” each time. Further, the Imax in [4] came out at 89%.

Consider `CCCCC/C=C\C/C=C\C/C=C\C/C=C\CCCC(=O)OCC1CCCCO1` (stereo not given), for which the IC50 in assay [3] was 5.6 µM.

Regarding `O=C(Cc1ccc(Cc2ccccc2)cc1)OC(CO)CO`, the IC50 in [3] is more than 100 µM; in assay [5], 0.7 µM. Also, the values for the inhibition in [14] and in assay [2] were 49% and less than 10%, respectively.

On to `O=C(/C=C/c1ccc(-c2ccccc2)cc1)OCC1CCCCO1` (racemic), for which the IC50 on Monoglyceride lipase [1] came out at 0.76 µM. Further, the inhibition in [6] was determined as 37%. Besides, in assay [2], the Imax is 90%.

Turning to `O=C(CCCc1ccc(-c2ccccc2)cc1)OCC1CO1` (racemic), the IC50 on Monoglyceride lipase [1] was determined as 1.8 µM. Moreover, the Imax in [2] turned out to be 86%.

With `O=C(CCCCCc1ccc(-c2ccccc2)cc1)OC(CO)CO`, the IC50 on Monoglyceride lipase [1] came to 7.5 µM.

As for `O=C(CCCCc1ccc(-c2ccccc2)cc1)OCC1CCCCO1` (racemic), at Monoglyceride lipase [1], the IC50 turned out to be 12 µM.

`O=C(CCc1ccc(-c2ccccc2)cc1)OCC1CCCCO1` (racemic): at Monoglyceride lipase [1], the IC50 came to 1.6 µM. In addition, in assay [2], the Imax came to 67%.

Regarding `O=C(CCCCCCc1ccc(-c2ccccc2)cc1)OCC1CO1` (racemic), the half-maximal inhibitory concentration (IC50) on Monoglyceride lipase [1] was more than 10 µM. In addition, the inhibition in [2] came out at 11%.

As for `O=C(Cc1ccc(Cc2ccccc2)cc1)OCC1CO1` (racemic), the IC50 on Monoglyceride lipase [1] was 16 µM.

Consider `O=C(Cc1ccc(Cc2ccccc2)cc1)OCC1CCCCO1` (racemic), for which the figures for the IC50 in assay [3] and in assay [5] were more than 100 µM and 6.8 µM, respectively. In addition, the Imax in assay [6] was 96%. In addition, the inhibition in assay [14] is 25%; in assay [2] it was less than 10%.

By Ki is commonly meant a dissociation constant, usually derived from enzyme kinetics or from competition with a known ligand. `O=C(Cc1ccc(Cc2ccccc2)cc1)OC[C@H]1CO1`: the inhibition entry in [7], in assay [16], in assay [17], in assay [18], in assay [19] and in assay [11] was “inactive” throughout. Also, the inhibition constant Ki at Monoglyceride lipase [15] is 40 µM. Moreover, the IC50 at Monoglyceride lipase [1] came to 2.4 µM.

In the case of `O=C(CCCc1ccc(Cc2ccccc2)cc1)OCC1CO1` (racemic), the IC50 at Monoglyceride lipase [1] was more than 10 µM. The inhibition in assay [2] is 29%.

Turning to `O=C(CCCCCc1ccc(-c2ccccc2)cc1)OC[C@H]1CO1`, on Monoglyceride lipase [1], the IC50 is more than 10 µM. The inhibition in [2] was 33%. Moreover, the Imax in assay [4] came to 91%.

`O=C(Cc1ccc(-c2ccccc2)cc1)OCC1CCCCO1` (racemic): on Monoglyceride lipase [1], the IC50 was more than 10 µM. Besides, the inhibition in assay [2] turned out to be 21%.

`O=C(CCCCCc1ccc(-c2ccccc2)cc1)OC[C@@H]1CO1`: the IC50 at Monoglyceride lipase [1] is more than 10 µM. In addition, the Imax in [6] is more than 95%; in assay [4] it was 92%. The inhibition in [2] came out at 45%.

As for `O=C(OCC1CCCCO1)c1ccc(CCc2ccccc2)cc1` (racemic), the inhibition in assay [2] was less than 10%.

With `O=C(CCCCCCc1ccc(-c2ccccc2)cc1)OCC1CCCCO1` (racemic), at Monoglyceride lipase [1], the concentration for half-maximal inhibition (IC50) is more than 10 µM. For the same molecule, the Imax in assay [6] stood at 83%. Also, the inhibition in assay [2] amounted to 37%.

As to `O=C(Cc1ccc(Cc2ccccc2)cc1)OC[C@@H]1CO1`, the inhibition in assay [2] is less than 10%.

With `O=C(CCc1ccc(Cc2ccccc2)cc1)OCC1CO1` (racemic), in [2], the inhibition was less than 10%. For the same molecule, the Imax in assay [4] amounted to 72%.

As to `O=C(Cc1ccc(-c2ccccc2)cc1)OCC1CO1` (racemic), the inhibition in assay [2] was less than 10%.

Turning to `O=C(CCCCCc1ccc(-c2ccccc2)cc1)OCC1CCCCO1` (racemic), the IC50 on Monoglyceride lipase [1] is more than 10 µM. For the same molecule, the inhibition in assay [2] was 33%.

With `O=C(CCCc1ccc(-c2ccccc2)cc1)OCC1CCCCO1` (racemic), the IC50 on Monoglyceride lipase [1] was more than 10 µM. Moreover, the inhibition in [2] turned out to be 34%.

`O=C(/C=C/Cc1ccc(-c2ccccc2)cc1)OCC1CCCCO1` (racemic): the IC50 on Monoglyceride lipase [1] was more than 10 µM. Moreover, the inhibition in assay [2] stood at 49%.

On to `O=C(CCCc1ccc(Cc2ccccc2)cc1)OCC1CCCCO1` (racemic), for which the half-maximal inhibitory concentration (IC50) on Monoglyceride lipase [1] was more than 10 µM. The Imax in [6] came to 72%. Moreover, the inhibition in assay [2] is 14%.

Take `O=C(OCC1CO1)c1ccc(CCc2ccccc2)cc1` (racemic): the inhibition in assay [2] is less than 10%.

On to `O=C(Oc1ccc([N+](=O)[O-])cc1)N1CCC(C(O)(c2ccc3c(c2)OCO3)c2ccc3c(c2)OCO3)CC1`, for which, in assay [20], the inhibition entry was “Active”.
